Laboratory results published in ChEMBL document CHEMBL4765418, “Discovery of novel quinazolinone derivatives as potential anti-HBV and anti-HCC agents” (Eur J Med Chem, 2020).

What was measured:
[1] = system: HepG2; assay: Antiproliferative activity against human HepG2 cells assessed as inhibition of cell proliferation after 72 hrs by MTT assay; format: functional, cell-based; settings: HepG2, 72 h
Method in brief: (§1)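 Cells seeded in 96-well plates and grown 24 h to reach exponential growth, then exposed to test compounds in culture medium for 72 h. Viability read by MTT absorbance at 490 nm relative to untreated cells. IC50 is the concentration giving 50% inhibition of proliferation.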

[2] = system: Hepatitis B virus; assay: (§2) Antiviral activity against HBV infected in human HepG2.2.15 cells assessed as inhibition of DNA replication at 0.8 uM supplemented with fresh medium containing compound every 2 days for 6 days by RT-PCR analysis relative to control; format: functional; settings: HepG2 2.2.15, 144 h, time 6 day
Method in brief: (§3)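 HepG2 2.2.15 cells (2×10^5/well, 24-well) left 24 h to recover from trypsinization, then given fresh medium with compound (single-point screen at 0.8 μM), renewed every 2 days for 6 days. Intracellular HBV DNA extracted and quantified by real-time PCR. IC50 is the dose giving 50% inhibition of DNA replication, taken from dose–response.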

[3] = Cytotoxicity against human HepG2 2.2.15 cells assessed as reduction in cell viability measured after 72 hrs by MTT assay; format: cell-based
Method in brief: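 HepG2 2.2.15 cells (HBV-producing; grown in DMEM with 10% FBS, penicillin/streptomycin and 0.38 mg/mL G418) seeded in 96-well plates and grown 24 h, then treated 72 h with compounds. Viability read by MTT absorbance at 490 nm relative to untreated cells. CC50 is the dose causing 50% cell death.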

[4] = system: SK-HEP1; assay: Antiproliferative activity against human SK-HEP1 cells assessed as inhibition of cell proliferation after 72 hrs by MTT assay; format: functional, cell-based; settings: SK-HEP1, 72 h; method in brief: as §1
[5] = system: Huh-7; assay: Antiproliferative activity against human Huh-7 cells assessed as inhibition of cell proliferation after 72 hrs by MTT assay; format: functional, cell-based; settings: Huh-7, 72 h; method in brief: as §1
[6] = Selectivity index, ratio of CC50 for human HepG2 2.2.15 cells to IC50 for antiviral activity against HBV infected in human HepG2.2.15 cells assessed as inhibition of DNA replication; format: toxicity, cell-based; settings: read-out: Ratio CC50/IC50
[7] = system: Hepatitis B virus; assay: Antiviral activity against HBV infected in human HepG2.2.15 cells assessed as inhibition of DNA replication supplemented with fresh medium containing compound every 2 days for 6 days by RT-PCR analysis; format: functional, organism-based; settings: HepG2 2.2.15; method in brief: as §3
[8] = system: Hepatitis B virus; assay: as §2, with “against lamivudine and entecavir-resistant” for “against”, “HBV harboring rtL180 M/rtM204V/rtT184L mutant” for “HBV”, “10” for “0.8”; format: functional; settings: HepG2 2.2.15, 144 h, time 6 day
[9] = system: Hepatitis B virus; assay: Antiviral activity against HBV infected in human HepG2.2.15 cells assessed as inhibition of DNA replication at 10 uM supplemented with fresh medium containing compound every 2 days for 6 days by RT-PCR analysis relative to control; format: functional; settings: HepG2 2.2.15, 144 h, time 6 day

IC50 [1] | IC50 [4] | IC50 [5] | IC50 [7] | SMILES | inhibition at 0.8 µM [2] | CC50 at 72 h [3] | selectivity ratio [6] | inhibition at 10 µM [8] | inhibition at 10 µM [9]
> 20 µM | – | – | – | CCN(CC)CCOc1ccc2nc(SCc3cc(C(C)=O)ccc3OC)n(Cc3ccccc3)c(=O)c2c1 | 4.93% | > 10 µM | – | – | –
7.67 µM | 9.64 µM | 7.92 µM | – | CNC(=O)c1cc(Oc2ccc(NC(=O)Nc3ccc(Cl)c(C(F)(F)F)c3)cc2)ccn1 [SORAFENIB] | – | – | – | – | –
> 20 µM | – | – | 0.68 µM | CN(C)CCOc1ccc2nc(SCc3ccccc3)n(Cc3ccccc3)c(=O)c2c1 | 65.5% | > 10 µM | > 14.7 | – | –
> 100 µM | – | – | 0.72 µM | COc1ccccc1CSc1nc2ccc(OCCN(C)C)cc2c(=O)n1Cc1ccco1 | 67.1% | > 10 µM | > 13.9 | – | –
> 20 µM | – | – | 0.66 µM | CCN(CC)CCOc1ccc2nc(SCc3ccccc3)n(Cc3ccccc3)c(=O)c2c1 | 64.5% | > 10 µM | > 15.2 | – | –
11.8 µM | – | – | – | COc1ccccc1CSc1nc2ccc(OCCCN(C)C)cc2c(=O)n1Cc1ccccc1 | 3.66% | > 10 µM | – | – | –
– | – | – | – | C=C1[C@H](CO)[C@@H](O)C[C@@H]1n1cnc2c(=O)[nH]c(N)nc21 [ENTECAVIR] | – | – | – | 18.9% | 96.9%
19 µM | – | – | – | COc1ccc(C(C)=O)cc1CSc1nc2ccc(OCCN(C)C)cc2c(=O)n1Cc1ccccc1 | 15.6% | > 10 µM | – | – | –
8.81 µM | – | – | – | COc1ccccc1CSc1nc2ccc(OCCCN(C)C)cc2c(=O)n1Cc1cccs1 | 21.6% | > 10 µM | – | – | –
> 20 µM | – | – | – | CN(C)CCCOc1ccc2nc(SCc3ccccc3)n(Cc3ccccc3)c(=O)c2c1 | 42.8% | > 10 µM | – | – | –
9.4 µM | – | – | 0.79 µM | COc1ccc(C(C)=O)cc1CSc1nc2ccc(OCCCN(C)C)cc2c(=O)n1Cc1ccco1 | 54.2% | > 10 µM | > 12.7 | – | –
> 20 µM | – | – | – | CCN(CC)CCOc1ccc2nc(SCc3ccccc3OC)n(Cc3ccccc3)c(=O)c2c1 | 9.8% | > 10 µM | – | – | –
